Reference: ChEMBL document CHEMBL4350958, “Rational Design of Short Peptide Variants by Using Kunitzin-RE, an Amphibian-Derived Bioactivity Peptide, for Acquired Potent Broad-Spectrum Antimicrobial and Improved Therapeutic Potential of Commensalism Coinfection of Pathogens” (J Med Chem, 2019)
In brackets after ≈: the same amount, converted by molar mass.

Key:
[1] = system: Salmonella typhimurium; assay: Bactericidal activity against Salmonella typhimurium ATCC 14028 incubated for 24 hrs followed by replating on agar plate and measured after overnight incubation; assay type: functional, Salmonella enterica subsp. enterica serovar Typhimurium; conditions: Salmonella enterica, ATCC 14028, 24 h; read-out: MBC>99.9
Method in brief: (§1)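 Mid-log bacteria diluted in MHB to (0.5–1) × 10^5 CFU/mL and mixed 1:1 with peptide serially diluted in 0.2% BSA. After 24 h at 37 °C, 50 μL of each mixture was plated on agar and incubated overnight. MBC taken as the lowest concentration killing >99.9% of cells. At least three independent experiments, each with three technical replicates.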

[2] = system: Escherichia coli; assay: Antibacterial activity against Escherichia coli ATCC 25922 measured after 24 hrs; assay type: functional; conditions: ATCC 25922, 24 h
Method in brief: (§2)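 Broth microdilution adapted from NCCLS. Mid-log bacteria were diluted in MHB to a final (0.5–1) × 10^5 CFU mL−1. Peptides were serially diluted in 0.2% BSA and mixed with an equal volume of cells. After 24 h at 37 °C, MIC was read at A492 as the lowest concentration inhibiting 95% of growth. At least three independent experiments, each with three technical replicates.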

[3] = system: Salmonella typhimurium; assay: Bactericidal activity against Salmonella typhimurium C7731 incubated for 24 hrs followed by replating on agar plate and measured after overnight incubation; assay type: functional, Salmonella enterica subsp. enterica serovar Typhimurium; conditions: Salmonella enterica, C7731, 24 h; read-out: MBC>99.9; method in brief: as §1
[4] = system: Escherichia coli; assay: Bactericidal activity against Escherichia coli ATCC 25922 incubated for 24 hrs followed by replating on agar plate and measured after overnight incubation; assay type: functional; conditions: ATCC 25922, 24 h, read-out: MBC>99.9
Method in brief: (§3)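 After the 24 h, 37 °C MHB microdilution (0.5–1 × 10^5 CFU mL−1 inoculum, peptides diluted in 0.2% BSA), 50 μL from each well was plated on agar and incubated overnight. MBC was taken as the lowest concentration killing >99.9% of cells. Three or more independent experiments, each with triplicate technical replicates.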

[5] = Bactericidal activity against Salmonella pullorum ATCC 7913 incubated for 24 hrs followed by replating on agar plate and measured after overnight incubation; assay type: functional, Salmonella enterica subsp. enterica serovar Pullorum; conditions: Salmonella enterica, ATCC 7913, 24 h; read-out: MBC>99.9; method in brief: as §1
[6] = system: Candida albicans; assay: Antifungal activity against Candida albicans cgmcc2.2086 measured after 48 hrs by broth microdilution method; assay type: functional; conditions: cgmcc2.2086, 48 h
Method in brief: (§4)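 Modified CLSI M27-A2 microdilution. Yeast colonies were diluted in MOPS-buffered RPMI 1640 to a final (0.5–1) × 10^3 CFU mL−1 and mixed with an equal volume of peptide serially diluted in 0.2% BSA. After 48 h at 28 °C, MIC was read at A492 as the lowest concentration inhibiting 95% of growth. At least three independent experiments, each with three technical replicates.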

[7] = system: Staphylococcus aureus; assay: Antibacterial activity against Staphylococcus aureus ATCC 29213 measured after 18 to 24 hrs in presence of NH4Cl; assay type: functional
Method in brief: (§5)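 MIC broth microdilution (MHB, 0.2% BSA peptide diluent, A492, 95% inhibition) run in the presence of physiological salts at final concentrations of 6 μM NH4Cl or 8 μM ZnCl2. Three independent assays, each with three technical replicates.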

[8] = system: Escherichia coli; assay: Antibacterial activity against Escherichia coli ATCC 25922 measured after 18 to 24 hrs in presence of NaCl; assay type: functional
[9] = system: Escherichia coli; assay: Antibacterial activity against Escherichia coli ATCC 25922 measured after 18 to 24 hrs in presence of FeCl3; assay type: functional
[10] = system: Salmonella typhimurium; assay: Antibacterial activity against Salmonella typhimurium ATCC 14028 measured after 24 hrs; assay type: functional, Salmonella enterica subsp. enterica serovar Typhimurium; conditions: Salmonella enterica, ATCC 14028, 24 h; method in brief: as §2
[11] = system: Candida parapsilosis; assay: Antifungal activity against Candida parapsilosis cgmcc2.3989 measured after 48 hrs by broth microdilution method; assay type: functional; conditions: Lodderomyces parapsilosis, cgmcc2.3989, 48 h; method in brief: as §4
[12] = system: Escherichia coli; assay: Bactericidal activity against Escherichia coli 078 incubated for 24 hrs followed by replating on agar plate and measured after overnight incubation; assay type: functional; conditions: Escherichia coli, 078, 24 h; read-out: MBC>99.9; method in brief: as §3
[13] = system: Salmonella typhimurium; assay: Antibacterial activity against Salmonella typhimurium C7731 measured after 24 hrs; assay type: functional, Salmonella enterica subsp. enterica serovar Typhimurium; conditions: Salmonella enterica, C7731, 24 h; method in brief: as §2
[14] = system: Candida tropicalis; assay: Antifungal activity against Candida tropicalis cgmcc2.1975 measured after 48 hrs by broth microdilution method; assay type: functional; conditions: cgmcc2.1975, 48 h; method in brief: as §4
[15] = system: Candida albicans; assay: Antifungal activity against Candida albicans cgmcc2.2086 measured after 48 hrs in presence of MgCl by broth microdilution method; assay type: functional; conditions: cgmcc2.2086, 48 h
[16] = system: Candida tropicalis; assay: Fungicidal activity against Candida tropicalis cgmcc2.1975 incubated for 48 hrs followed by replating on YM agar plate and measured after 48 hrs; assay type: functional
Method in brief: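 Yeast diluted in MOPS-buffered RPMI 1640 to (0.5–1) × 10^3 CFU/mL (CLSI M27-A2, modified) and mixed 1:1 with peptide serially diluted in 0.2% BSA. After 48 h at 28 °C, 50 μL per well was plated on YM agar and incubated 48 h at 28 °C. MFC taken as the lowest concentration killing ≥99.9% of cells. Three or more independent experiments, triplicate wells.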

[17] = system: Erythrocyte; assay: Hemolytic activity in human RBC measured after 1 hr; assay type: ADME, cell-based
Method in brief: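 Fresh healthy-donor human erythrocytes at ~1% (v/v) in PBS pH 7.4, mixed 1:1 with peptide (1–128 µM), 1 h at 37 °C. After centrifugation at 1000×g, supernatant hemoglobin read at 576 nm. Untreated cells set 0% and 0.1% Triton X-100 set 100%. MHC defined as the concentration giving >10% hemolysis. Three or more independent experiments, triplicates.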

[18] = system: Staphylococcus aureus; assay: Antibacterial activity against Staphylococcus aureus ATCC 29213 measured after 18 to 24 hrs in presence of ZnCl2; assay type: functional; method in brief: as §5
[19] = system: Escherichia coli; assay: Antibacterial activity against Escherichia coli ATCC 25922 measured after 18 to 24 hrs in presence of ZnCl2; assay type: functional
[20] = system: Pseudomonas aeruginosa; assay: Antibacterial activity against Pseudomonas aeruginosa ATCC 27853 measured after 24 hrs; assay type: functional; conditions: ATCC 27853, 24 h; method in brief: as §2
[21] = system: Staphylococcus aureus; assay: Bactericidal activity against methicillin-resistant Staphylococcus aureus ATCC 43300 incubated for 24 hrs followed by replating on agar plate and measured after overnight incubation; assay type: functional; conditions: ATCC 43300, 24 h, read-out: MBC>99.9
Method in brief: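 After the 24 h, 37 °C MHB microdilution MIC assay, 50 μL from each well was plated on agar and incubated overnight. MBC taken as lowest peptide concentration killing >99.9% of cells. At least three independent experiments, each with three technical replicates.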

[22] = Therapeutic index, ratio of MHC10 for hemolytic activity in human RBC to MIC95 against Staphylococcus aureus ATCC 25923; assay type: toxicity; conditions: human red blood cells (erythrocytes), read-out: TI
Method in brief: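 Therapeutic index = MHC divided by MIC. MHC is the lowest concentration giving >10% lysis of human RBC (1 h, 37 °C, 1-128 µM, A576). MIC is 95% growth inhibition by broth microdilution: bacteria in MHB 24 h at 37 °C; Candida in MOPS-buffered RPMI 1640 at (0.5–1) × 10^3 CFU mL−1, 48 h at 28 °C.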

[23] = system: Staphylococcus aureus; assay: Antibacterial activity against Staphylococcus aureus ATCC 29213 measured after 18 to 24 hrs in presence of KCl; assay type: functional

Compound | MBC [1] | MIC95 [2] | MBC [3] | MBC [4] | MBC [5] | MIC95 [6] | MIC95 [7] | MIC95 [8] | MIC95 [9] | MIC95 [10] | MIC95 [11] | MBC [12] | MIC95 [13] | MIC95 [14] | MIC95 [15] | MFC<=99.9 [16] | MHC10 [17] | MIC95 [18] | MIC95 [19] | MIC95 [20] | also measured
CC[C@H](C)[C@H](NC(=O)CN)C(=O)NCC(=O)N[C@@H](C)C(=O)N[C@H](C(=O)N[C@@H](CC(C)C)C(=O)N[C@@H](CCCCN)C(=O)N[C@H](C(=O)N[C@@H](CC(C)C)C(=O)N[C@H](C(=O)N[C@H](C(=O)NCC(=O)N[C@@H](CC(C)C)C(=O)N1CCC[C@H]1C(=O)N[C@@H](C)C(=O)N[C@@H](CC(C)C)C(=O)N[C@H](C(=O)N[C@@H](CO)C(=O)N[C@@H](Cc1c[nH]c2ccccc12)C(=O)N[C@H](C(=O)N[C@@H](CCCCN)C(=O)N[C@@H](CCCNC(=N)N)C(=O)N[C@@H](CCCCN)C(=O)N[C@@H](CCCNC(=N)N)C(=O)N[C@@H](CCC(N)=O)C(=O)N[C@@H](CCC(N)=O)C(N)=O)[C@@H](C)CC)[C@@H](C)CC)[C@@H](C)O)[C@@H](C)O)C(C)C)C(C)C [MELITTIN] | 2 µM (≈ 5.69 µg/mL) | 2 µM (≈ 5.69 µg/mL) | 4 µM (≈ 11.4 µg/mL) | 4 µM (≈ 11.4 µg/mL) | 2 µM (≈ 5.69 µg/mL) | 4 µM (≈ 11.4 µg/mL) | 4 µM | 4 µM | 2 µM | 2 µM (≈ 5.69 µg/mL) | 2 µM (≈ 5.69 µg/mL) | 2 µM (≈ 5.69 µg/mL) | 2 µM (≈ 5.69 µg/mL) | 4 µM (≈ 11.4 µg/mL) | 4 µM | 4 µM (≈ 11.4 µg/mL) | 1 µM | 4 µM | 2 µM | 2 µM (≈ 5.69 µg/mL) | MBC [21]: 4 µM (≈ 11.4 µg/mL); selectivity ratio [22]: 0.35; MIC95 [23]: 4 µM
H-AARIILRFRFR-NH2 | 8 µM | 8 µM | 8 µM | 8 µM | 8 µM | 8 µM | 2 µM | 64 µM | 16 µM | 4 µM | 4 µM | 8 µM | 4 µM | 4 µM | 16 µM | 4 µM | > 128 µM | 2 µM | 4 µM | > 128 µM | MBC [21]: 4 µM; selectivity ratio [22]: 128; MIC95 [23]: 2 µM
H-AARIILRGRFR-NH2 | 8 µM | 4 µM | 16 µM | 8 µM | 8 µM | 128 µM | 16 µM | 64 µM | 4 µM | 4 µM | 64 µM | 8 µM | 8 µM | 16 µM | > 128 µM | 32 µM | > 128 µM | 8 µM | 4 µM | 16 µM | MBC [21]: 8 µM; selectivity ratio [22]: 26.9; MIC95 [23]: 8 µM
H-AARIILRTRFR-NH2 | 32 µM | 8 µM | 32 µM | 16 µM | 16 µM | 128 µM | 16 µM | > 128 µM | 16 µM | 16 µM | 64 µM | 8 µM | 16 µM | 32 µM | > 128 µM | 64 µM | > 128 µM | 16 µM | 8 µM | > 128 µM | MBC [21]: 32 µM; selectivity ratio [22]: 16; MIC95 [23]: 32 µM
H-AARIILRWFRR-NH2 | 8 µM | 2 µM | 8 µM | 2 µM | 8 µM | 8 µM | 4 µM | 8 µM | 2 µM | 4 µM | 4 µM | 4 µM | 4 µM | 4 µM | 16 µM | 4 µM | > 128 µM | 2 µM | 2 µM | 8 µM | MBC [21]: 8 µM; selectivity ratio [22]: 53.8; MIC95 [23]: 4 µM
H-AARIILRWRFR-NH2 | 4 µM | 4 µM | 4 µM | 4 µM | 4 µM | 8 µM | 2 µM | 8 µM | 4 µM | 2 µM | 4 µM | 2 µM | 4 µM | 4 µM | 16 µM | 4 µM | > 128 µM | 1 µM | 4 µM | 4 µM | MBC [21]: 1 µM; selectivity ratio [22]: 215; MIC95 [23]: 1 µM
H-AARIILRIRFR-NH2 | 4 µM | 4 µM | 8 µM | 4 µM | 4 µM | 8 µM | 2 µM | 8 µM | 4 µM | 2 µM | 4 µM | 4 µM | 4 µM | 4 µM | 16 µM | 4 µM | 128 µM | 2 µM | 4 µM | 16 µM | MBC [21]: 4 µM; selectivity ratio [22]: 64; MIC95 [23]: 2 µM
H-AARIILRRRFR-NH2 | 64 µM | 8 µM | 16 µM | 16 µM | 32 µM | 128 µM | 16 µM | 128 µM | 32 µM | 32 µM | 64 µM | 32 µM | 8 µM | 64 µM | > 128 µM | 128 µM | > 128 µM | 16 µM | 8 µM | > 128 µM | MBC [21]: 64 µM; selectivity ratio [22]: 13.4; MIC95 [23]: 32 µM
